These results are taken from ChEMBL document CHEMBL2169863, “Discovery, structure-activity relationship, and biological evaluation of noninhibitory small molecule chaperones of glucocerebrosidase” (J Med Chem, 2012).

Data set [1] has as its system T1, Lysosomal acid glucosylceramidase (Homo sapiens), P04062 [N409S].
T1 sequence (whole entry): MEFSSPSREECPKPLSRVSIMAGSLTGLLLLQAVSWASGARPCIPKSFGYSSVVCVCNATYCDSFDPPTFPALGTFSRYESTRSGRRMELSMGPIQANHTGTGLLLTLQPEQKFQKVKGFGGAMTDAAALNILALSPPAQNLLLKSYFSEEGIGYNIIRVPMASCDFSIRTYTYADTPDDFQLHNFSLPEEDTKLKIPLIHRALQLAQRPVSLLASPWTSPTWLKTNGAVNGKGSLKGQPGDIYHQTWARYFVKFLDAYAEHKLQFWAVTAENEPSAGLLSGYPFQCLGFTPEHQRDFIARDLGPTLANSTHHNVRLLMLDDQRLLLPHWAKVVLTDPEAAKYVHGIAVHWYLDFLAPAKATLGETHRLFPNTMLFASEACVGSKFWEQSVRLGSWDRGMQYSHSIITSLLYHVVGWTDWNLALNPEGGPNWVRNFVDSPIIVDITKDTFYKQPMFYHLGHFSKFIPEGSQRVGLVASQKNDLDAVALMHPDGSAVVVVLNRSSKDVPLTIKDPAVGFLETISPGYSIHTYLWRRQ
The experiment in a line: Activation of glucocerebrosidase N370S mutant using C12-BODIPY-GlcCer as substrate assessed as half-maximal activation concentration incubated for 5 mins prior to substrate addition measured after 30 to 45 mins by HPLC analysis. Summed up: (§1)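 N370S/N370S patient spleen homogenate at 140 μg/well. Compound was tested at 9 concentrations, 1:2 dilutions from 50 μM. Substrate was 2 mM 4MU-Glc or the C12-BODIPY substrate at 25 μM; other conditions as the plate assay. Stopped reactions were separated on C18 HPLC with fluorescence detection: 4MU at 365/440 nm, C12-BODIPY-Cer at 506/540 nm.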

The subject of the next data set is Caco-2. The experiment in a line: Apparent permeability of the compound from apical to basal side of human Caco2 cells after 2 hrs. The class given is ADME, cell-based. The note with it: caco-2, 2 h. In short, it runs like this:
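Caco-2 monolayers were grown 3 weeks, with integrity checked by Lucifer yellow. Compound was added apically (pH 6.5 HBSS/HEPES/glucose buffer) or basolaterally (pH 7.4) and incubated 2 h. Transfer was quantified by LC−MS/MS and expressed as P_app. Efflux ratio is P_app B→A over A→B.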
Background: Caco-2 cells form a polarised layer with tight junctions and transporters.

Data set [2] is described as follows: Ratio of AUClast in brain to AUClast in plasma in C57BL/6 mouse at 50 mg/kg, ip. Further details: dose 50 mg/kg, route intraperitoneal. The class given is ADME, organism-based. Summed up:
(§2)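 Male C57BL/6 mice, 18−26 g, given a single ip dose of 50 mpk in 20% PEG 400 + 80% (20% HP-β-CD). Plasma, brain and liver were sampled, and brain and liver were homogenized in 3 volumes of PBS pH 7.4 (dilution factor 4). Analysis was by LC−MS/MS. Mean profiles N = 3.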

Data set [3] has as its system T1, Lysosomal acid glucosylceramidase (Homo sapiens), P04062 [N409S]. Description: Activation of glucocerebrosidase N370S mutant using 4-methylumbelliferone-beta-Glc as substrate incubated for 5 mins prior to substrate addition measured after 30 to 45 mins by HPLC analysis. Summed up: as §1
Data set [4] has as its system Plasma. The experiment in a line: Cmax in C57BL/6 mouse plasma at 50 mg/kg, ip. It counts as ADME, organism-based. Also on record: dose 50 mg/kg, route intraperitoneal. Particulars: in vivo. In short, it runs like this: as §2
For data set [5], the system named is Liver. The experiment in a line: Half life in C57BL/6 mouse liver at 50 mg/kg, ip. It counts as ADME, organism-based. Further details: dose 50 mg/kg, route intraperitoneal. The note with it: in vivo. In short, it runs like this: as §2
The species named for the next data set is Homo sapiens. Description: Activation of Glucocerebrosidase N370S/N370S mutant translocation to lysosome in Gaucher patient dermal fibroblasts at 5 uM incubated for 6 days by LAMP2 co-localization-based laser scanning confocal microscopic analysis relative to vehicle-treated control.
The test system of data set [6] is Brain. Description: Tmax in C57BL/6 mouse brain at 50 mg/kg, ip. The class given is ADME, organism-based. Also on record: dose 50 mg/kg, route intraperitoneal. The note with it: in vivo. Summed up:
as §2

The subject of data set [7] is Liver. Description: AUC (infinity) in C57BL/6 mouse liver at 50 mg/kg, ip. It counts as ADME, organism-based. Further details: time infinity, dose 50 mg/kg, route intraperitoneal. The note with it: in vivo. In short, it runs like this:
as §2

In data set [8] the test system is Plasma. Description: AUC (infinity) in C57BL/6 mouse plasma at 50 mg/kg, ip. Particulars: in vivo. Further details: time infinity, dose 50 mg/kg, route intraperitoneal. The class given is ADME, organism-based. In short, it runs like this: as §2
The test system of data set [9] is T1, Lysosomal acid glucosylceramidase (Homo sapiens), P04062 [N409S]. The experiment in a line: Activation of Glucocerebrosidase N370S/N370S mutant translocation to lysosome in Gaucher patient dermal fibroblasts at 5 uM incubated for 6 days by LAMP2 colocalization-based laser scanning confocal microscopic analysis relative to vehicle-treated control. Summed up: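 N370S/N370S Gaucher dermal fibroblasts were treated 6 days at 1, 5 or 25 μM, with DMSO vehicle control. Cells were fixed in 3% paraformaldehyde, permeabilized with Triton-X and stained with anti-GCase R386 (Alexa555), anti-LAMP-2 (Alexa488) and DAPI. Confocal imaging used constant laser settings, scoring GCase/LAMP-2 colocalization.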

Data set [10] can be described thus: Cytotoxicity against human dermal fibroblasts expressing wild type GCase at 5 uM after 6 days. It counts as cell-based. The note with it: fibroblast, 144 h. In short, it runs like this: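 Fibroblasts of the stated genotype were seeded at 5000 cells/well. After 1 day they were switched to OPTI-MEM with 5% FBS and treated 6 days with compound. Viability was read by CellTiter-Glo luminescence on a parallel plate.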

Data set [11] has as its system T1, Lysosomal acid glucosylceramidase (Homo sapiens), P04062 [N409S]. Description: Activation of glucocerebrosidase N370S mutant in Gaucher patient spleen homogenates using 4-methylumbelliferone-Glc as substrate assessed as half-maximal activation concentration incubated for 5 mins prior to substrate addition measured after 30 to 45 mins by fluorimetric analysis. The class given is tissue-based. In short, it runs like this: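 Spleen homogenate (27 μg final) in pH 5 citrate/phosphate buffer with KCl, NaCl, MgCl₂ and 0.01% Tween-20. Compound was titrated 0.5 nM to 58 μM and preincubated 5 min at room temperature. Reaction used 1 mM 4MU-Glc for 30−45 min at 37 °C and was stopped with NaOH/glycine pH 10. Read-out was fluorescence at Ex 365/Em 440 nm. AC₅₀ is the average of N = 2.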

The test system of data set [12] is Brain. The experiment in a line: Half life in C57BL/6 mouse brain at 50 mg/kg, ip. The class given is ADME, organism-based. Also on record: dose 50 mg/kg, route intraperitoneal. Particulars: in vivo. In short, it runs like this: as §2
The subject of data set [13] is Brain. The experiment in a line: Cmax in C57BL/6 mouse brain at 50 mg/kg, ip. Further details: dose 50 mg/kg, route intraperitoneal. The note with it: in vivo. The class given is ADME, organism-based. In short, it runs like this:
as §2

Data set [14] addresses T2, Lysosomal acid glucosylceramidase (Homo sapiens) (UniProt P04062).
T2 sequence (whole entry): T1 sequence (whole entry) with S409N
Description: Activation of wild type glucocerebrosidase translocation to lysosome in human dermal fibroblast incubated for 6 days by LAMP2 colocalization-based laser scanning confocal microscopic analysis relative to vehicle-treated control.

Molecules are shown by their SMILES. Where a chain is given by its changes, count along the chain named. Activity calls are given as the source filed them. No cut-off for these calls is given here.

As usually defined, the Papp is a coefficient for how fast a substance crosses the barrier. By Cmax is commonly meant the maximum level reached in the sampled fluid or tissue. A word on the Tmax: it is the time from dosing to the highest level. As usually defined, the AUC is concentration integrated over time. Lower therefore signals low exposure. As for `C#Cc1ccc(NC(=O)c2cnn3c(C)cc(C)nc23)cc1`, in data set [1], the result was inactive. Moreover, in the data set on Caco-2, the Papp was found to be 6 ×10⁻⁶ cm/s. Besides, the “Ratio AUC” value in [2] was 290%. For the same compound, the Activity entry in [3] is “Dose-dependent effect”; in data set [10], “Non-toxic”; in [11], 0.36 µM. The maximum concentration (Cmax) is 1030 nM in the data set on Plasma [4] and 2760 nM in the data set with Brain [13]. Further, the t1/2 with Liver [5] worked out at 28.9 h; with Brain [12], 18.2 h. For the same compound, the result (in the data set filed under Homo sapiens; in data set [9]; in [14]) was Active. Also, in the data set with Brain [6], the Tmax is 0.25 h. Also, the figures for the exposure (AUC) with Liver [7] and in the data set on Plasma [8] were 105000 ng·h/mL and 474 ng·h/mL, respectively.
